Source: PubChem BioAssay (several laboratories)
Hits are enriched below; roughly 1.1% of the tested compounds scored in any of these assays.
FXIa inh 1536: human FXIa protease inhibitors, primary screen, biochemical, 1536-well; Coagulation factor XI (Homo sapiens), P03951; purified FXIa, Boc-Glu-Ala-Arg-AMC fluorogenic substrate; inhibition, % at 5 µM; hit rate 0.14% among 220,000;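 active = inhibition of at least 40%; inactive = inhibition below 40%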;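 also: fluorescence of freed AMC excited at 355 nm; 0% = enzyme without compound and 100% = no enzyme blank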
Furin inh: human furin inhibitors, primary screen, biochemical, fluorescence intensity | hit rate 0.061% among 220,000 | purified furin, fluorogenic substrate cleavage | inhibition, % at 20 µM or 30 µM; in the data active = inhibition above about 25%
Thrombin inh: human alpha-thrombin inhibitors, primary screen, counter-screen for coagulation protease inhibitor project, biochemical, 1536-well, fluorogenic AMC substrate; Prothrombin (Homo sapiens), P00734; Boc-VPR-AMC fluorogenic substrate cleavage; inhibition, % at 5 µM; hit rate 0.26% among 220,000; AID 1046, 2008;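 active = inhibition at or above 40%; inactive = inhibition below 40%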;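 also: 0% = enzyme with no compound and 100% = wells without enzyme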
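signal = AMC fluorescence, 355/460 nm | material = human alpha-thrombin enzyme | control set = enzyme without compound as high, wells lacking enzyme as low | times = reaction at room temperature | read-out basis = percent inhibition scaled between no-compound controls and no-enzyme blanks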
hK5 inh: human KLK5 protease inhibitors, primary screen, biochemical, 1536-well. Kallikrein-5 (Homo sapiens), Q9Y337. recombinant hK5, fluorogenic AMC substrate cleavage. inhibition, % at 5 µM. hit rate 0.59% among 210,000;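 active = inhibition of 40% or more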;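 also: 0% = enzyme controls without compound and 100% = no-enzyme blanks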
FXIIa inh: human FXIIa protease inhibitors, primary screen, biochemical, 1536-well; hit rate 0.3% among 220,000; AID 800, 2007; purified FXIIa, Boc-QGR-AMC fluorogenic substrate, 2 h; inhibition, % at 5 µM; in the data active = inhibition above about 40%;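 also: 0% = enzyme with no compound and 100% = blank without enzyme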
Target sequence (P00748 20-372 limits assumed): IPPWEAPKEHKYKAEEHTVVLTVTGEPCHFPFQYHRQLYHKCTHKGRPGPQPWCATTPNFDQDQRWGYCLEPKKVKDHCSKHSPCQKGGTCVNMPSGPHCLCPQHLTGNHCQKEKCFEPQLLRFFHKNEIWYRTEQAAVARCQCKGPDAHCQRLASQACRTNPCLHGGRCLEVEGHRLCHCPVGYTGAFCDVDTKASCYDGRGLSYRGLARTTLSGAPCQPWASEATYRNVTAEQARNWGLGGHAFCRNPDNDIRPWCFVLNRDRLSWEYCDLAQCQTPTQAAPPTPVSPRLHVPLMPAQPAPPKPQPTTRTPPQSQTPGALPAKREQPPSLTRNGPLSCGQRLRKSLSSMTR
Target sequence (P00748 373-615 limits assumed): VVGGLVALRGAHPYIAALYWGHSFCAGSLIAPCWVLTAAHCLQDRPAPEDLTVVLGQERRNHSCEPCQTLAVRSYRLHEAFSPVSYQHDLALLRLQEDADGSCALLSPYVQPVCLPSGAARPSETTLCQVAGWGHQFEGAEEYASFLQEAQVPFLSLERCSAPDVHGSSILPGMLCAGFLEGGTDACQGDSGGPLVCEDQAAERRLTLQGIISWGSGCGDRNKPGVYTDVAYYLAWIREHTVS
The depositor's hits bear a star; nt = no result shown.

SMILES	FXIa inh 1536	Furin inh	Thrombin inh	hK5 inh	FXIIa inh
CCOC(=O)CC1Sc2ccccc2NC1=O (stereo not drawn)	1.8	-21.1	-22.9	-0.5	3.2
COc1cc(NC(=O)CSc2ncnc3scc(-c4ccccc4)c23)c(C(=O)O)cc1OC	-1.4	-26.1	-9.6	6.7	6.4
C=C(C)COc1ccc(-c2[nH]ncc2Oc2cccc(OC)c2)c(O)c1	2.3	-13.1	20.1	62.7*	29.4
O=C(NCc1cccs1)C1CCC(CNS(=O)(=O)c2cccc3nsnc23)CC1 (stereo not drawn)	2.5	-5.2	1.7	52.5*	8.4
COc1ccc(CNC(=O)C2CCC(CNc3nc(=S)[nH]c4ccccc34)CC2)cc1 (stereo not drawn)	6.2	-7.3	0.1	-5.5	9.7
Cc1occc1C(=O)NNC(=O)c1ccccc1Br	16.0	-0.2	8.0	45.6*	20.7
O=C(COC(=O)c1ccc(O)cc1)NCCCc1ccccc1	27.8	-2.7	91.4*	22.8	42.7*
CC1CC(O)(Cc2ccccc2)C(C)CN1C (stereo not drawn)	-4.3	-19.9	4.2	0.3	14.7
O=C(CSCc1ccccc1)Nc1ccc2c(c1)OCO2	-6.8	-16.4	-2.5	-15.7	-3.1
C=CCn1cc(C(=O)NCc2ccc3c(c2)OCO3)c(=O)c2cc(S(=O)(=O)N(CC)CC)ccc21	6.2	-17.3	42.0*	-5.4	12.8
CCCCCCN(C(=O)CCCCCN1C(=O)NC(c2ccc(-c3ccccc3)cc2)C(C(=O)OCc2ccccc2)=C1C)C(C(=O)NCCCC)c1ccc(O)c(C(=O)OC)c1 (stereo not drawn)	2.0	-28.2	-1.9	0.6	4.0
Oc1ccc(Oc2ccc3c(C(F)(F)F)cc(C(F)(F)F)nc3n2)cc1	-5.2	-12.1	3.8	131.8*	0.4
COc1ccc(CCNC(=O)C(=O)NCC2CCCO2)cc1OC (stereo not drawn)	2.7	-14.9	28.9	50.6*	15.0
C=CCNc1nc(NC(C)(C)CO)nc(OC)n1	46.0*	-20.2	-0.2	-8.7	30.4
Cc1ccccc1NC(NC(=O)c1cccnc1)C(Cl)(Cl)Cl (stereo not drawn)	-4.0	-10.6	-4.7	2.3	4.8
O=C(Nc1cc(Cl)cc(Cl)c1)c1cnn2cccnc12	11.5	-12.9	24.3	68.8*	17.9
N#CC1=C(N)NC(SCc2ccc(Br)cc2)=C(C#N)C12CCCCC2	10.7	30.6*	2.8	-8.8	16.1
C=CC#CC1(O)CC(C)N(C)CC1C (stereo not drawn)	28.2	-2.7	30.6	45.6*	27.6
COc1cc(NC(=O)c2cc3nc(C4CC4)cc(C(F)(F)F)n3n2)c(OC)cc1Cl	11.9	-13.0	0.1	4.4	45.8*
CN(C)CCCNc1ncnc2c1cnn2-c1ccccc1	-1.9	-9.9	-8.3	-11.8	7.3
COc1cccc(/C=N/NC(=O)CCn2cnc3ccccc32)c1	-5.0	-8.7	-6.5	-5.3	-3.5
CC(=O)Nc1ccc(S(=O)(=O)NC(C(=O)O)C(C)O)cc1 (stereo not drawn)	-0.4	-16.1	-4.4	-3.2	4.6
CCc1c(C)nc2ncnn2c1N1CCC(C(=O)Nc2ccccc2)CC1	18.1	-27.2	-5.9	-1.6	53.2*
O=C(CCCCCCCC(=O)c1ccccc1)c1ccccc1	-7.1	-19.0	-17.0	-4.5	2.6
Cc1ccc(C)c(NC(=O)Cn2nnc(C(=O)Nc3c(C)cccc3C)c2N)c1	-2.3	-5.4	5.4	52.4*	12.6
SMILES	FXIa inh 1536	Furin inh	Thrombin inh	hK5 inh	FXIIa inh
COc1ccc(C(C)(C)C)cc1NC(=O)c1ccoc1C	3.2	17.9	-6.6	-1.0	5.8
CCCCNC(=O)C1CC(c2ccc(C(F)(F)F)cc2)=NO1 (stereo not drawn)	-2.6	-26.5	-5.8	-3.2	3.0
O=C1c2cccc3cccc(c23)C(=O)N1c1ccccn1	33.6	-2.1	6.2	47.3*	29.1
CCOc1ncccc1C(=O)OCC(=O)Nc1ccc(C(C)C)cc1	-3.8	-23.8	-14.0	-8.1	5.6
COc1ccc(CNc2nc(-c3cccnc3)nn2S(C)(=O)=O)cc1	0.9	-29.8	0.6	2.5	7.9
Cc1cc(N(C)C)c(C#N)c(NCc2ccccc2)n1	3.2	-28.9	18.9	64.4*	27.0
COc1ccc(-c2cn(-c3ccc(C)cc3C)c(=O)[nH]2)cc1OC	30.1	-21.6	15.2	48.5*	35.0
CCOC(=O)CSC1=NC(=O)/C(=C/c2ccc(Br)cc2)S1	1.7	-28.3	-1.7	-4.6	-1.7
